# Results pooled from the literature.
# Lines come from different studies, so protocols differ.
# BTK: Tyrosine-protein kinase BTK (BTK, Homo sapiens, UniProt Q06187)
Compound,target,observed,action,method,concentration,quantity,value
CN1CCN(C(=O)c2ccc(NC(=O)Nc3ccc(N(C)c4ccnc(Nc5ccc(CS(C)(=O)=O)cc5)n4)cc3)cc2)CC1,BTK,binding,,competition with immobilised ligand,1 µM,remaining binding,50%
C#Cc1cnc(Nc2ccnc(CO)c2)nc1Nc1ccccc1S(C)(=O)=NC#N (stereo not shown),BTK,cell-free assay,,,1 µM,remaining signal,41%
CC#CC(=O)N1CCC[C@H]1c1nc(-c2ccc(C(=O)Nc3ccccn3)cc2)c2c(N)nccn12,BTK,enzyme activity,inhibitor,,1 µM,inhibition,100%
N#Cc1ccc(NC(=O)Nc2ccccc2)cc1,BTK,cell-free assay,,competition with immobilised ligand,25 µM,remaining binding,89%
COc1ccc2[nH]c3c4[nH]c5ccc(OC)cc5c4c4c(c3c2c1)C(=O)NC4=O,BTK,binding,,competition with immobilised ligand,1 µM,remaining binding,74%
C1=C/COCc2cc(ccc2OCCN2CCCC2)Nc2nccc(n2)-c2cccc(c2)COC/1,BTK,cell-free assay,,,0.1 µM,remaining signal,100%
Cc1nc(Nc2ncc(C(=O)Nc3c(C)cccc3Cl)s2)cc(N2CC[C@H](N)C2)n1,BTK,enzyme activity,inhibitor,mobility shift,1 nM,inhibition,65%
CO[C@@H]1[C@H](N(C)C(=O)c2ccccc2)C[C@H]2O[C@]1(C)n1c3ccccc3c3c4c(c5c6ccccc6n2c5c31)C(=O)NC4,BTK,enzyme activity,inhibitor,,1 µM,inhibition,0%
Cc1nc(Nc2ncc(C(=O)Nc3c(C)cccc3Cl)s2)cc(N2CCC(O)CC2)n1,BTK,enzyme activity,inhibitor,mobility shift,1 nM,inhibition,77%
COc1ccc2oc(-c3ccc4nc(N)oc4c3)c/c(=N\c3ccccc3NC(=O)CCN)c2c1,"Tyrosine-protein kinase BTK (BTK, Homo sapiens, UniProt Q06187, R28H)",cell-free assay,,,1 µM,remaining signal,99%
C=CC(=O)Nc1cccc(Oc2nc(Nc3ccc(N4CCN(C)CC4)cc3)nc3ccoc23)c1,"Tyrosine-protein kinase BTK, non-phosphorylated (BTK, Homo sapiens, UniProt Q06187)",cell-free assay,,TR-FRET,,kinact/KI,219000 M⁻¹ s⁻¹
CCCCC(=O)Nc1ccc(-c2ccc3ncn(CCC)c(=O)c3c2)cn1,BTK,binding,,competition with immobilised ligand,0.5 µM,remaining binding,89%
[2H]c1cc(C)c(NC(=O)c2cnc(Nc3cc(N4CC[C@@H](O)C4)nc(C)n3)s2)c(Cl)c1,BTK,enzyme activity,inhibitor,mobility shift,1 nM,inhibition,73%
